Screening data: PubChem, several laboratories
Compounds with a hit are over-represented: about 1.5% of the library has one in this group of screens.
NR1D1 modulator: modulates human Rev-erb alpha binding to DNA; P20393; Rev-erbα–FITC-DNA binding, fluorescence polarization, 90 min; activity, % at 10 µM; AID 1259318; 0.79% of 370,000 active;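 active = activity above about 14%, limit read from the data; passing the limit was not always enough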;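 note: 0% = DMSO wells with 35 nM protein and 100% = DMSO wells with 750 nM protein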
Target sequence (P20393 whole entry, looked up): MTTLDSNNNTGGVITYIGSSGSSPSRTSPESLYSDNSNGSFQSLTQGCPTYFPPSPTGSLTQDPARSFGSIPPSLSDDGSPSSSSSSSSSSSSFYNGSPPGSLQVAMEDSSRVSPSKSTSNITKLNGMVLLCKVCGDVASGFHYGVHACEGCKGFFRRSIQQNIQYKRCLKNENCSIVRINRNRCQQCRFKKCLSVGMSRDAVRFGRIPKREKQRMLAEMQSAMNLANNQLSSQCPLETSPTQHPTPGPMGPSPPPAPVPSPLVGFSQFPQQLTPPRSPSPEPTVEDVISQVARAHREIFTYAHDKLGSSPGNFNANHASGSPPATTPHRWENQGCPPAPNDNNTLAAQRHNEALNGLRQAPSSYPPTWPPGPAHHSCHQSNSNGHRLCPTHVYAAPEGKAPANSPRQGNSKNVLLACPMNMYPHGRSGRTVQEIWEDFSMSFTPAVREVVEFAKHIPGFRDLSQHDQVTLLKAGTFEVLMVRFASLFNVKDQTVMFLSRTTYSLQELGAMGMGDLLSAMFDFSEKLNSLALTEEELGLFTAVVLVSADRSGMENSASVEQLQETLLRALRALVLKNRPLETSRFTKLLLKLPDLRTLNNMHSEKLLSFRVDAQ
PG9 Ab binder: small molecules binding HIV-1 gp120 antibody PG9 | TR-FRET gp120-PG9 antibody binding | inhibition, % at 6.7 µM | 0.43% of 360,000 active | AID 624416; in the data active = inhibition above about 8.5%
NR2E3 ag-1: activates human photoreceptor nuclear receptor NR2E3 | 0.12% of 320,000 active | GST-NR2E3/biotin-RetCOR TR-FRET, 1536-well | Q9Y5X4 | inhibition of corepressor binding, % at 4.78 µM;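 active = percent inhibition above the cutoff of mean plus 3 SD of all tested compounds, set per screening campaign, cut at about 20% in these data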;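 note: 0% = DMSO wells and 100% = biotin wells as full block of FRET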
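Material: NR2E3–RetCOR corepressor complex | Quantity: 1.35 nM GST-tagged NR2E3 final | Schedule: 5 h at 4 °C | Replication: Singlicate compound wells | Reagent: RetCOR corepressor, biotinylated, 7 nM | Controls: Biotin wells as high control, 0.6% DMSO wells as low control | Signal: TR-FRET, Eu(K)-anti-GST donor, streptavidin-D2 acceptor, ex 340, em 617/671 nm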
NR2E3 ag-2: activates human NR2E3 receptor; 0.35% of 360,000 active; CHO-S Gal4-NCOR/VP16-NR2E3 two-hybrid, luciferase; inhibition of corepressor binding, % at 3.98 µM; AID 602229; Q9Y5X4;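 active = inhibition above the mean of all tested compounds plus 3 SD, cut at about 70% in these data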;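 note: 0% = DMSO with NR2E3 transfected cells and 100% = cells lacking NR2E3 construct; higher means lower luciferase signal from less NR2E3 corepressor binding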
PG9 bind confirm: PG9 antibody binding, confirmed; TR-FRET PG9 antibody binding, biochemical; shares compounds with PG9 Ab binder; inhibition, % at 6.7 µM; 90% of 1,500 active; in the data active = inhibition above about 9%
PGV04 Ab binding: binds control antibody PGV04 in PG9 binder counter-screen; shares compounds with PG9 Ab binder; TR-FRET PGV04 antibody-gp120 binding, biochemical; inhibition, % at 6.7 µM; 95% of 1,500 active; AID 651604; in the data active = inhibition above about 9.5%
* hit, by the source's call; x = no result given.

SMILES	NR1D1 modulator	PG9 Ab binder	NR2E3 ag-1	NR2E3 ag-2	PG9 bind confirm	PGV04 Ab binding
COc1ccc(CN2c3ccccc3C(=O)CS2(=O)=O)cc1OC	4	-2	x	x	x	x
CN(c1ccc(C(=O)COC(=O)C2CC2)cc1)S(C)(=O)=O	4	14*	x	-37	18*	20*
CSc1ncccc1C(=O)OCC(=O)c1ccc(C)s1	17	16*	x	-27	16*	38*
CC(C)CNC(=O)c1cc2nc3c(c(C(F)(F)F)n2n1)CCc1ccccc1-3	23	1	2	6	x	x
COC(=O)c1c(NC(=O)c2ccc([N+](=O)[O-])o2)sc2c1CCN(C(C)C)C2	7	-3	7	-5	x	x
O=C(CSc1nnc(COc2ccc(Cl)cc2)n1Cc1ccco1)Nc1ccc2c(c1)OCO2	5	x	x	x	x	x
COc1ccc(C(=O)COC(=O)c2ccc(N(C)C)cc2)cc1	6	15*	9	17	23*	26*
CCN(Cc1cn(Cc2ccccc2)nn1)S(=O)(=O)c1ccc(F)cc1Br	-5	x	x	x	x	x
Nc1cc(=O)[nH]c(SC/C=C/c2ccccc2)n1	-1	0	-3	12	x	x
NC(=O)CSc1ncnc2c1oc1ccccc12	-3	-14	-1	-6	x	x
CCCC1=Nc2cc(C(=O)NCCCN3CCOCC3)ccc2Sc2ccccc21	4	12*	1	-13	11*	15*
CCc1ccccc1NS(=O)(=O)c1ccc2[nH]cc(C(=O)NC3CCCC3)c(=O)c2c1	12	12*	0	5	19*	20*
CCOc1ccc(CCNC(=O)c2cc3ccsc3n2C)cc1OC	-1	x	x	x	x	x
O=C(CSc1ccc2nnc(-c3cccc(F)c3)n2n1)N1CCCc2ccccc21	1	9.1*	3	7	18*	39*
COc1ccccc1Nc1nn2c(=O)c3ccc(C(=O)N4CCCCC4)cc3nc2s1	0	-2	3	-9	x	x
O=C(Nc1ccc(F)cc1)C1CCCN(S(=O)(=O)c2ccc3[nH]c(=O)ccc3c2)C1 (stereo not given)	-5	11*	5	-13	19*	29*
COc1cccc2c1C(=O)C=C(C)C2=O	1	-1	-19	-65	x	x
N#Cc1cn(-c2ccccc2)nc1-c1ccc2c(c1)OCCO2	21	24*	0	-47	20*	28*
CC(C)(C)c1ccc(C(=O)Nc2ccc(Cl)cc2)cc1	-4	8.6*	4	-82	16*	18*
O=C(NCc1ccccn1)C1CCN(S(=O)(=O)N2CCCCC2)CC1	-4	8.6*	1	-10	8	11*
Cc1cc(C)cc(-c2nnc(SCC(=O)Nc3cc(C)on3)o2)c1	3	14*	x	16	22*	34*
Cc1nc2sccn2c(=O)c1S(=O)(=O)Nc1cccc(Cl)c1C	2	9.8*	-2	-13	16*	16*
CCN(CC)C(=O)CC[C@H]1CC[C@]2(CCCN(Cc3ccccn3)C2)O1	0	x	x	x	x	x
Nn1c(SCC(=O)N2c3ccccc3Sc3ccc(Cl)cc32)nnc1-c1cc(-c2ccc(F)cc2)n[nH]1	-7	x	x	x	x	x
O=C(CCc1ccccc1)N[C@H]1[C@H](OC(=O)c2cnccn2)CCC[C@@]12C(=O)N(Cc1ccccc1)c1ccccc12	-5	x	x	x	x	x
SMILES	NR1D1 modulator	PG9 Ab binder	NR2E3 ag-1	NR2E3 ag-2	PG9 bind confirm	PGV04 Ab binding
CSc1nc2ccc(NS(=O)(=O)c3c(Cl)cccc3Cl)cc2s1	-4	-1	-2	-5	x	x
O=c1c2cc3cc(Cl)ccc3nc2ncn1N1CCCCC1	-2	x	x	x	x	x
Cc1ccc(OCc2nnc(SCC(=O)Nc3ccc(S(N)(=O)=O)cc3)n2-c2ccc(Cl)cc2)cc1	0	x	x	x	x	x
O=C(CSc1nnc(-c2c[nH]c3ccccc23)o1)c1ccc(-c2ccccc2)cc1	3	18*	-2	15	22*	43*
CCc1ccc(-c2nc3ccc(Br)cc3c(C(=O)O)c2C)s1	2	27*	x	19	33*	59*
COc1cccc(C=NNC(=O)CSc2nc3ccccc3[nH]2)c1O	1	x	x	x	x	x
COc1ccc2nc(NC(=O)CSc3nc4cccnc4n3C)sc2c1	7	26*	12	-15	29*	42*
CCN(CC)CCCN1C(=O)C(=O)/C(=C(/O)c2ccc(Cl)cc2)C1c1ccccn1 (stereo not given)	-4	9.0*	1	4	13*	16*
CSc1nc(-c2cccs2)c(C#N)c(=O)[nH]1	-9	49*	17	-19	55*	68*
COc1ccc(C(=O)Nc2ccc(S(=O)(=O)N3CCCC3)cc2)c(OC)c1	15	11*	1	11	13*	17*
O=C(c1cc(F)ccc1F)N1CCC(Oc2cccnc2)CC1	1	x	x	x	x	x
O=C(C(=O)N1CCCCCC1)c1c[nH]c2ccccc12	4	-2	x	-13	x	x
C=C1c2c(Cl)ccc(O)c2C(O)=C2C(=O)[C@]3(O)C(O)=C(C(N)=O)C(=O)[C@@H](N(C)C)[C@@H]3[C@@H](O)[C@H]12	-31	x	x	x	x	x
C=CCn1c(SCC(=O)Nc2ccc(-c3nc4ccc(C)cc4s3)cc2)nnc1-c1ccccc1	20	9.6*	-308	-165	13*	27*
CNC(=O)c1c[nH]c2ccc(S(=O)(=O)Nc3ccccc3F)cc2c1=O	-2	12*	0	-3	23*	25*
COc1ccccc1NC(=O)C1CCCN(S(=O)(=O)c2ccc3[nH]c(=O)ccc3c2)C1 (stereo not given)	-2	0	1	-26	x	x
Cc1c(C(=O)NC2=NCCS2)oc2ccccc12	1	1	1	-100	x	x
COc1cccc(C2C(C(=O)c3cc4ccccc4o3)=C(O)C(=O)N2CCN(C)C)c1OC (stereo not given)	-5	30*	18	6	33*	54*
CCOC(=O)Cn1cc(CN2C(C(=O)OC)CN(Cc3ccc(F)cc3)CCS2(=O)=O)nn1 (stereo not given)	3	x	x	x	x	x
Cc1ccc(C2/C(=C(\O)c3ccc4c(c3)OCCO4)C(=O)C(=O)N2Cc2cccnc2)cc1 (stereo not given)	10	27*	9	-10	38*	47*
COc1cc(C2C(C(=O)c3ccc(C)o3)=C(O)C(=O)N2CCN2CCOCC2)ccc1OCCC(C)C (stereo not given)	2	12*	x	-33	19*	22*
CCOc1ccc(N2CC(NC(=O)c3ccc4ccccc4c3)CC2=O)cc1 (stereo not given)	16	12*	-2	-23	12*	23*
COc1ccc(-c2cc3c(=O)n(CC(=O)NCc4cccnc4)ncn3n2)cc1	-4	0	1	-62	x	x
COc1cccc(CN(C)C(=O)c2cccc(S(=O)(=O)N3CCN(c4ccccc4)CC3)c2)c1	4	-1	x	44	x	x
Cc1ccc(C(=O)NNC(=S)NC(=O)c2ccccc2)cc1	4	-2	6	23	x	x
